Values after ≈ are worked out from the molar mass of the structure shown. “Also recorded” adds a separate entry of the source.
Assays:
SH-SY5Y cells = test: Cytotoxicity assay; format: cell-based; conditions: SH-SY5Y cells; for Cytotoxicity (SH-SY5Y cells, 24 h): 24 h incubation, CellTiter-Glo; for Cytotoxicity as stated in text: approximate value for both enantiomers
How it was run: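 SH-SY5Y cells seeded at 6000/well in 1:1 EMEM/F12 with 10% FBS. Exposure 24 h at 37 °C, then CellTiter-Glo luminescence read. Percent cytotoxicity normalized to DMSO controls.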

[1] = system: calcium/CaM-dependent kinase 2γ (CaMK2γ); test: CaM-dependent kinase assay; format: biochemical, Human; conditions: single concentration of 100 μM, in the presence of CaM
How it was run: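 ADP-Glo reaction with CaMK2γ (12 ng), 25 μM ATP and Autocamtide-2 substrate, carried out with CaM present. Test compound is at a single 100 μM from DMSO; incubation 60 min at room temperature. Luminescent readout gives percent enzyme activity relative to the reaction without compound. Run three times with at least two replicates per experiment; mean ± SEM.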

[2] = target: death-associate protein kinase 1 (DAPK1) (Homo sapiens, UniProt P53355); test: CaM-dependent kinase assay; format: biochemical; conditions: single concentration of 100 μM, in the presence of CaM
How it was run: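 Recombinant DAPK1 (25 ng), run with ADP-Glo at 5 μM ATP with native swine myelin basic protein as substrate, in the presence of CaM. Test compound is added at a single 100 μM (DMSO) and reacted 60 min at room temperature. Luminescence is read, and activity is expressed as percent of the no-compound reaction. Three experiments, ≥2 replicates each; mean ± SEM.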

[3] = system: mHtt toxicity in PC12 cells; test: Protection against mHtt toxicity in neuronal cell model for HD; format: cell-based; conditions: three different concentrations
How it was run: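 Each experiment run at least three times; values reported as mean ± standard error of the mean.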

[4] = target: His-mHtt and GST-CaM (CaM–mHtt interaction) (Homo sapiens, UniProt P0DP23+P42858); test: CaM/mHtt AlphaScreen binding assay; conditions: for IC50: read-out: AlphaScreen CaM–mHtt, IC50, triplicate
How it was run: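 His-mHtt (10 nM) preincubated 30 min with test compound, then GST-CaM (10 nM) added for 60 min at room temperature. Ni-chelate acceptor (10 μg/mL) and glutathione donor beads (15 μg/mL) are added for 2 h, then Alpha counts are read. Final 300–0.002 μM, triplicate; % inhibition normalized to DMSO controls.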

Kinetic solubility = format: physicochemical
PAMPA permeability = format: in vitro ADME

Sequence of His-mHtt and GST-CaM (CaM–mHtt interaction) (P42858 whole entry, one chain of several): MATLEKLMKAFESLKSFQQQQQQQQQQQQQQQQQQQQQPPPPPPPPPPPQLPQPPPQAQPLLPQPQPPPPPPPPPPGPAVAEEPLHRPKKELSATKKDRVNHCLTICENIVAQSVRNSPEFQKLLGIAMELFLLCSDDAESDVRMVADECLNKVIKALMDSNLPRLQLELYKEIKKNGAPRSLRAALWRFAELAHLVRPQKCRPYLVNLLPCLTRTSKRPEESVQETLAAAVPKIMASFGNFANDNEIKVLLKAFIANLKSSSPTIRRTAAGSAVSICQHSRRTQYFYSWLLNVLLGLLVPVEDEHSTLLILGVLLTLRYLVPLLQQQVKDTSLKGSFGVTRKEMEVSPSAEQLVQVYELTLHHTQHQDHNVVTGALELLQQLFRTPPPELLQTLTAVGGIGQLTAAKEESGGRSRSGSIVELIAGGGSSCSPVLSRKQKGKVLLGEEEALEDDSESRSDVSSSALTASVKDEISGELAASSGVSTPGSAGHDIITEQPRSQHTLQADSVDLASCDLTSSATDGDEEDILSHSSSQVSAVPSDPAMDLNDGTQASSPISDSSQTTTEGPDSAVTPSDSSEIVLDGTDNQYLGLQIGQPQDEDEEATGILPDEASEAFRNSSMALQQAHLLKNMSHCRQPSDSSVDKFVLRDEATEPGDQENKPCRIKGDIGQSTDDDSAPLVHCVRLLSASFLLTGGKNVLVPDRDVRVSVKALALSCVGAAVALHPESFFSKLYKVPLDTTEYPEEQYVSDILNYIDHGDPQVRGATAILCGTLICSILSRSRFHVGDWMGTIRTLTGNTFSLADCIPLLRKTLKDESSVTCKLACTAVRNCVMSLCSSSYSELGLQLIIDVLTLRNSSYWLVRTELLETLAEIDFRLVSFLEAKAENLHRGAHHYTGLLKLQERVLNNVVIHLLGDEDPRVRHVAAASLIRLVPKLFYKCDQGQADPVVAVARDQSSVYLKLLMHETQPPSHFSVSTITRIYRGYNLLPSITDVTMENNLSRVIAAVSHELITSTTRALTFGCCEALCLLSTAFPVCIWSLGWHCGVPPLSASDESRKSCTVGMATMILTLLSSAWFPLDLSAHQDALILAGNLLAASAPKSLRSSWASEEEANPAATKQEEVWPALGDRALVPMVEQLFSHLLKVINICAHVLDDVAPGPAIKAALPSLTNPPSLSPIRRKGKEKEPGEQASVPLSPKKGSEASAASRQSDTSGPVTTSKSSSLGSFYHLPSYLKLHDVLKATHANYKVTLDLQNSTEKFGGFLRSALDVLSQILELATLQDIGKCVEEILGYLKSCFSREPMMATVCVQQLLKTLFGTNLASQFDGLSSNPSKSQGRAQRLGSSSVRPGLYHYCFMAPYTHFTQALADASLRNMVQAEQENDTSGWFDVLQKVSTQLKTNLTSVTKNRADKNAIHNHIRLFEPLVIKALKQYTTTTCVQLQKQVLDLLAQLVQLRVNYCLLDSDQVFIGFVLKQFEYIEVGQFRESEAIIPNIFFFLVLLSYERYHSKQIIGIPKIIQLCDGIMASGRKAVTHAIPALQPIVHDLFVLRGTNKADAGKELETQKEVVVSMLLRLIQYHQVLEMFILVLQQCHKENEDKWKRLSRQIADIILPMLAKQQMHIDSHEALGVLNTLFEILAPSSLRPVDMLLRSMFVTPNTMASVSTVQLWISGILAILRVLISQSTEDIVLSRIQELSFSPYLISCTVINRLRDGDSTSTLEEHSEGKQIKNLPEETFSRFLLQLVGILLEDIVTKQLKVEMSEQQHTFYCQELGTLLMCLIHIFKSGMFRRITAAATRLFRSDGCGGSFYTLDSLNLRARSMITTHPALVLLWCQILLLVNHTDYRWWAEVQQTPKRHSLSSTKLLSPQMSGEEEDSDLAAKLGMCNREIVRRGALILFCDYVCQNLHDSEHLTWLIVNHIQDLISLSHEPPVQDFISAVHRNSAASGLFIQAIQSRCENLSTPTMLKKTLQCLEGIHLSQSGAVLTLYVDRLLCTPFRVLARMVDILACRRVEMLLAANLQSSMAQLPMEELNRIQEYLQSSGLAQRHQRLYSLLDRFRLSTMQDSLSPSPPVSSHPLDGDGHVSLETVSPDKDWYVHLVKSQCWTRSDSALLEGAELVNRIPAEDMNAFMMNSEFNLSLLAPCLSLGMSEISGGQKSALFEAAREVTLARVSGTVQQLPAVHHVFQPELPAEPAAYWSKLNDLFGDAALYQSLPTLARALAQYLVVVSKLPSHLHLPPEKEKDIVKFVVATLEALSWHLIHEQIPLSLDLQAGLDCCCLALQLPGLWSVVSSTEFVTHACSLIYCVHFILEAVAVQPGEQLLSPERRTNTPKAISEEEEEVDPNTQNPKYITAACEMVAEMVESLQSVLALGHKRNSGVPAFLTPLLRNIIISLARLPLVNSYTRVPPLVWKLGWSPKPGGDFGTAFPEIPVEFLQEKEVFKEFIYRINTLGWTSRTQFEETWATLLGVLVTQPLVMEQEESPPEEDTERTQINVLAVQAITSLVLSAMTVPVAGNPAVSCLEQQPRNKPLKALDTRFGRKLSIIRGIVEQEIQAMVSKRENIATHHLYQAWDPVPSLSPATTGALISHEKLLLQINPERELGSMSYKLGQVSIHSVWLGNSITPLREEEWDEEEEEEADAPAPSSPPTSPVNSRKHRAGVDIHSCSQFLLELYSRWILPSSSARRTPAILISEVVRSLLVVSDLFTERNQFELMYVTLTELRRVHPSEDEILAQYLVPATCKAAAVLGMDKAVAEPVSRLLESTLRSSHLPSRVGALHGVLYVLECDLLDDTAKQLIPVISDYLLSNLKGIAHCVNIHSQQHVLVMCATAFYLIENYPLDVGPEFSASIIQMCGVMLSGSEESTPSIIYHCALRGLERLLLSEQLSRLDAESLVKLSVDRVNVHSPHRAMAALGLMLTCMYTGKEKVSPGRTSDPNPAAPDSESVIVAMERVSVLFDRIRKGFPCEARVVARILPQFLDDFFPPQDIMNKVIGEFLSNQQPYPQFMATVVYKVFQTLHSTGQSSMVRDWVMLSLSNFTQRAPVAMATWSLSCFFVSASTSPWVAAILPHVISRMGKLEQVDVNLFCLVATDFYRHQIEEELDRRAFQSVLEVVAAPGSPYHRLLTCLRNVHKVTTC
Sequence of death-associate protein kinase 1 (DAPK1) (P53355 1-363): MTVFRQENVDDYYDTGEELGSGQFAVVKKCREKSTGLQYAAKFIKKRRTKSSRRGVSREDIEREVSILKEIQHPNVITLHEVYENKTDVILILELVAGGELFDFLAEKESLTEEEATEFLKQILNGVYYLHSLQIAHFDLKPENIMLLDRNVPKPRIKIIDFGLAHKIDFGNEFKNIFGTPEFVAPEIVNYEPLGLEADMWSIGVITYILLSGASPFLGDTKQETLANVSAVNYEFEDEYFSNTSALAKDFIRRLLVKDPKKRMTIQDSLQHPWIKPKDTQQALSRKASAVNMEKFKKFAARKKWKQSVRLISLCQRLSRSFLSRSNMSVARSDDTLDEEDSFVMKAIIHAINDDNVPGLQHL

## C=C1CCN([C@@H](CC(C)C)C(=O)NCc2ccc(Cl)c(C(F)(F)F)c2)S(=O)(=O)c2ccccc21 [Compound 9d, (S)-N-(4-Chloro-3-(trifluoromethyl)benzyl)-4-methyl-2-(5-methylene-1,1-dioxido-4,5-dihydrobenzo[f][1,2]thiazepin-2 (3H)-yl)pentanamide]
SH-SY5Y cells
  Cytotoxicity (SH-SY5Y cells, 24 h): >300 µM
[1]
  Inhibition of CaMK2γ enzyme activity (in words): did not significantly inhibit
[2]
  Inhibition of DAPK1 enzyme activity (in words): did not significantly inhibit
[3]
  Protection against mHtt toxicity (in words): barely measurable activity; also recorded: do not show protection; also recorded: no significant rescue of the toxicity
[4]
  IC50: 1.38 µM

## C=C1CCN([C@@H](CC(C)C)C(=O)NCCc2ccc(Cl)c(Cl)c2)S(=O)(=O)c2ccccc21 [Compound 9h, (S)-N-(3,4-Dichlorophenethyl)-4-methyl-2-(5-methylene-1,1-dioxido-4,5-dihydrobenzo[f][1,2]thiazepin-2(3H)-yl) pentanamide]
SH-SY5Y cells
  Cytotoxicity (SH-SY5Y cells, 24 h): >300 µM
[1]
  Inhibition of CaMK2γ enzyme activity (in words): statistically significant impact; also recorded: statistically significant effect on inhibition
[2]
  Inhibition of DAPK1 enzyme activity (in words): but not DAPK1 activity
[3]
  Protection against mHtt toxicity (in words): barely measurable activity; also recorded: do not show protection; also recorded: did not show any significant effect
Kinetic solubility
  kinetic solubility: 0.6 µM (≈ 0.297 µg/mL)
PAMPA permeability
  permeability (PAMPA assay): 7.6 nm/s
[4]
  IC50: 0.55 µM

## C=C1CCN([C@@H](CC(C)C)C(=O)NCc2ccc(C)cc2)S(=O)(=O)c2ccccc21 [Compound 9e, (S)-4-Methyl-N-(4-methylbenzyl)-2-(5-methylene-1,1-dioxido-4,5-dihydrobenzo[f][1,2]thiazepin-2(3H)-yl) pentanamide]
SH-SY5Y cells
  Cytotoxicity (SH-SY5Y cells, 24 h): 102 ± 7 µM
[4]
  IC50: 15 µM

## Cc1ccc(CNC(=O)[C@H](CC(C)C)N2CCC(=O)c3ccccc3S2(=O)=O)cc1 [Compound 11e, (S)-2-(1,1-Dioxido-5-oxo-4,5-dihydrobenzo[f][1,2]thiazepin-2(3H)-yl)-4-methyl-N-(4-methylbenzyl)pentanamide]
SH-SY5Y cells
  Cytotoxicity (SH-SY5Y cells, 24 h): 43.4 µM
[4]
  IC50: 24.5 µM

## C=C1CCN([C@@H](CC(C)C)C(=O)NCc2ccc(Cl)cc2)S(=O)(=O)c2ccccc21 [Compound 9c, (S)-N-(4-Chlorobenzyl)-4-methyl-2-(5-methylene-1,1-dioxido-4,5-dihydrobenzo[f][1,2]thiazepin-2(3H)-yl) pentanamide]
SH-SY5Y cells
  Cytotoxicity (SH-SY5Y cells, 24 h): 94 ± 3 µM
  Cytotoxicity as stated in text: ca. 90 pM
[1]
  Inhibition of CaMK2γ enzyme activity (in words): did not significantly inhibit
[2]
  Inhibition of DAPK1 enzyme activity (in words): did not significantly inhibit
[4]
  IC50: 2.8 µM

## C=C1CCN([C@H](CC(C)C)C(=O)NCCc2ccc(Cl)c(Cl)c2)S(=O)(=O)c2ccccc21 [Compound 10h]
SH-SY5Y cells
  Cytotoxicity (SH-SY5Y cells, 24 h): >300 µM
[1]
  Inhibition of CaMK2γ enzyme activity (in words): did not significantly inhibit
[2]
  Inhibition of DAPK1 enzyme activity (in words): did not significantly inhibit
[4]
  IC50: 0.5 µM

## CC(C)C[C@@H](C(=O)NCc1ccc(Cl)c(C(F)(F)F)c1)N1CCC(=O)c2ccccc2S1(=O)=O [Compound 11d, (S)-N-(4-Chloro-3-(trifluoromethyl)benzyl)-2-(1,1-dioxido-5-oxo-4,5-dihydrobenzo[f][1,2]thiazepin-2(3H)-yl)-4-methylpentanamide]
SH-SY5Y cells
  Cytotoxicity (SH-SY5Y cells, 24 h): 44.2 µM
[4]
  IC50: 2.03 µM

## C=C1CCN([C@@H](CC(C)C)C(=O)NCc2ccccc2)S(=O)(=O)c2ccccc21 [Compound 9b]
SH-SY5Y cells
  Cytotoxicity (SH-SY5Y cells, 24 h): >300 µM
[4]
  IC50: 12.4 µM

## CC(C)C[C@@H](C(=O)NCC1CCCCC1)N1CCC(=O)c2ccccc2S1(=O)=O [Compound 11g, (S)-W-(Cyclohexylmethyl)-2-(1,1-dioxido-5-oxo-4,5-dihydrobenzo[f][1,2]thiazepin-2(3H)-yl)-4-methylpentanamide]
SH-SY5Y cells
  Cytotoxicity (SH-SY5Y cells, 24 h): 40.1 µM
[4]
  IC50: 31 µM

## COc1ccc(CNC(=O)[C@H](CC(C)C)N2CCC(=O)c3ccccc3S2(=O)=O)cc1 [Compound 11f, (S)-2-(1,1-Dioxido-5-oxo-4,5-dihydrobenzo[f][1,2]thiazepin-2(3H)-yl)-N-(4-methoxybenzyl)-4-methylpentanamide]
SH-SY5Y cells
  Cytotoxicity (SH-SY5Y cells, 24 h): 44.6 µM
[4]
  Disruption of mHtt-CaM PPI (in words): retained marginal activity
  IC50: 52.6 µM

## C=C1CCN([C@H](CC(C)C)C(=O)NCc2ccc(OC)cc2)S(=O)(=O)c2ccccc21 [Compound 10f, (R)-N-(4-Methoxybenzyl)-4-methyl-2-(5-methylene-1,1-dioxido-4,5-dihydrobenzo[f][1,2]thiazepin-2(3H)-yl) pentanamide]
SH-SY5Y cells
  Cytotoxicity (SH-SY5Y cells, 24 h): >300 µM
[4]
  Disruption of mHtt-CaM PPI (in words): lost all mHtt-CaM disruption activity
  IC50: > 300 µM

## C=C1CCN([C@H](CC(C)C)C(=O)NCc2ccc(Cl)cc2)S(=O)(=O)c2ccccc21 [Compound 10c, (R)-N-(4-Chlorobenzyl)-4-methyl-2-(5-methylene-1,1-dioxido-4,5-dihydrobenzo[f][1,2]thiazepin-2(3H)-yl) pentanamide]
SH-SY5Y cells
  Cytotoxicity (SH-SY5Y cells, 24 h): 86 ± 9 µM
  Cytotoxicity as stated in text: ca. 90 pM
[1]
  Inhibition of CaMK2γ enzyme activity (in words): did not significantly inhibit
[2]
  Inhibition of DAPK1 enzyme activity (in words): did not significantly inhibit
[4]
  IC50: 3 µM

## CC(C)C[C@@H](C(=O)NCCc1ccc(Cl)c(Cl)c1)N1CCC(=O)c2ccccc2S1(=O)=O [Compound 11h, (S)-N-(3,4-Dichlorophenethyl)-2-(1,1-dioxido-5-oxo-4,5-dihydrobenzo[f][1,2]thiazepin-2(3H)-yl)-4-methylpentanamide]
SH-SY5Y cells
  Cytotoxicity (SH-SY5Y cells, 24 h): 32.3 µM
[4]
  IC50: 0.97 µM

## C=C1CCN([C@@H](CC(C)C)C(=O)NCC2CCCCC2)S(=O)(=O)c2ccccc21 [Compound 9g, (S)-N-(Cyclohexylmethyl)-4-methyl-2-(5-methylene-1,1-dioxido-4,5-dihydrobenzo[f][1,2]thiazepin-2(3H)-yl) pentanamide]
SH-SY5Y cells
  Cytotoxicity (SH-SY5Y cells, 24 h): 101 ± 5 µM
[4]
  IC50: 16.6 µM
